Compound activity deposited in PubChem BioAssay by several laboratories.
This is one part of a sample in which hits are shown more often than they occur.
PolyA inhibitor: inhibitors of polyadenylation in S. cerevisiae | S. cerevisiae SKY197-pL101 polyadenylation reporter, beta-gal luminescence; efflux-impaired pdr1/pdr3 knockout yeast; score 100 = 6 SD above DMSO | activity score, % at 12 µM | 300,000 compounds, 0.02% hits;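 active = lowest replicate activity score at least 50, where 100 means six control SD above control mean; inconclusive = lowest score under 50 but half or more replicates reach 50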;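 also: yeast exposed to compound for 9 h at 30 °C; higher score means more reporter readthrough which indicates perturbed polyadenylation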
L major viab: reduces viability of Leishmania major promastigotes | resazurin fluorescence viability | inhibition, % at 10 µM | 200,000 compounds, 9% hits | AID 1063; in the data active = inhibition above about 50%;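 also: promastigotes grown with compound for 44 hours at 28 °C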
Calb FLC: C. albicans growth modulation with fluconazole. C. albicans CaCi-2 (fluconazole-resistant clinical isolate) + fluconazole, Alamar Blue growth, 48 h. growth inhibition, % (no concentration beside the values). 300,000 compounds, 0.57% hits. AID 1979;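 active = growth inhibition above about 58% in most replicates, limit read from the data, passing the limit was not always enough; inconclusive = exactly half the replicates above a set limit; inactive = most replicates below a set limit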;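 also: all wells also contain fluconazole at 8 µg/ml as a sub-toxic cotreatment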
T cruzi repl: blocks replication of Trypanosoma cruzi | T. cruzi beta-gal in NIH3T3, luminescence, 90 h | 300,000 compounds, 1.4% hits | inhibition, % (test concentration not listed);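 active = mean inhibition across valid replicates above about 55%, limit read from the data; inconclusive = mean below that limit but half or more replicates reach it; inactive = mean below it, under half of replicates reach it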;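 also: signal also drops with host cell toxicity which is not excluded here; higher percent means less beta-gal luminescence so fewer parasites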
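Read-out: Parasite load inhibition, % | Test system: Mouse NIH/3T3 fibroblasts infected with β-gal-expressing T. cruzi Tulahuen C4 | Amount: 5,000 cells/well | Medium: DMEM, 2% fetal bovine serum | Signal: GalScreen β-gal luminescence, detergent lysis, 60 min | Timing: 3 h attach, ≥90 h co-culture | Also added: Tulahuen C4 trypomastigotes, 5000/well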
NLRP3 yeast inh: blocks the NALP3 inflammasome reconstituted in yeast. AID 2825. inhibition, % at 10 µM. Yeast reconstituted NLRP3/ASC/caspase-1, beta-gal luminescence, 24 h. 330,000 compounds, 0.39% hits;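 active = inhibition of 50% or more; inactive = inhibition below 50%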
NALP1 inh: NALP1 inhibition | S. cerevisiae NALP1/ASC/caspase-1 growth, X-gal OD620, 72 h | inhibition, % at 10 µM | 280,000 compounds, 0.61% hits | AID 2071; in the data active = inhibition mostly above about 24%, no sharp cut-off; inactive = mostly below about 32%
Of the large screens only hits and unclear results are named; the others gave an inactive call.

CCOC(=O)N/N=C/c1c(C)c(C(=O)c2ccc(F)cc2)n2ccccc12	none
Cc1ccc2[nH]c(=O)c(CNS(=O)(=O)c3ccccc3)c(-c3ccccc3)c2c1	Calb FLC inconclusive
Cc1ccc(-c2nc(CS(=O)CC(=O)NC3CCC(C)CC3)c(C)o2)cc1 (stereo unspecified)	none
CS(=O)(=O)N(CC(=O)Nc1c(F)cccc1F)c1ccc(C23CC4CC(CC(C4)C2)C3)cc1	T cruzi repl 70
COc1ccccc1N1CCN(CCCCOc2cccc3ccccc23)CC1	NALP1 inh 54
COCCN(C(=O)CSc1nnc(-c2ccco2)n1C)c1c(N)n(CC(C)C)c(=O)[nH]c1=O	none (no result: PolyA inhibitor, L major viab, Calb FLC, T cruzi repl, NALP1 inh)
COc1ccc(CNS(=O)(=O)c2cc(-c3cc(C)no3)ccc2C)cc1OC	none (no result: L major viab)
Cc1ccc(C)c(N2C(=O)CC(N3CCN(Cc4ccc5c(c4)OCO5)CC3)C2=O)c1 (stereo unspecified)	L major viab 87.1, Calb FLC inconclusive
NS(=O)(=O)c1ccc(CNC(=O)Cc2ccsc2)cc1	none (no result: L major viab)
CCOC(=O)c1c(NC(=O)COc2cccc3c2CCN(CC)C3=O)sc2c1CCC2	L major viab 59
COc1ccccc1CN1CC(C(=O)N(Cc2cnn(C)c2)C(C)C)CCC1=O (stereo unspecified)	none (no result: L major viab)
CCOc1ccc(S(=O)(=O)c2c(C(=O)c3ccccc3)cnc3cc4c(cc23)OCCO4)cc1	T cruzi repl 71
CCCn1c(=O)c(C(=O)NCCc2ccc(Cl)cc2)c(O)c2ccccc21	none (no result: L major viab)
c1ccc(-c2ccc3c(c2)c2c4n3CCN=C4CCC2)cc1	Calb FLC 98.9
Nc1ccccc1SCc1csc(-c2ccc(Cl)cc2)n1	NALP1 inh 40 (no result: L major viab)
Cn1c(=N)n(CC(O)c2cccc3ccccc23)c2ccccc21 (stereo unspecified)	L major viab 102
Cc1ccc(NC(=O)CSc2nc(N)c3cc4c(nc3n2)CCCC4)cc1	L major viab 93
O=C(O)C[C@@H]1C(=O)O[C@@H]2C(COC(=O)c3cc(O)c(O)c(O)c3)O[C@@H](OC(=O)c3cc(O)c(O)c(O)c3)[C@@H](OC(=O)c3cc(O)c(O)c4c3[C@H]1[C@H](O)C(=O)O4)[C@H]2OC(=O)c1cc(O)c(O)c(O)c1 (stereo partly specified)	none (no result: PolyA inhibitor, L major viab, Calb FLC, T cruzi repl, NLRP3 yeast inh)
C(=N\n1cnnc1)/c1ccc(OCc2ccccc2)cc1	none (no result: T cruzi repl)
CCn1c(/C=C\c2ccccc2C)nc2ccccc2c1=O	Calb FLC inconclusive
Cc1noc(C)c1S(=O)(=O)N1CCC(C(=O)N2CCN(c3ccc(Cl)cc3)CC2)CC1	L major viab 68.1
O=C1CN(C(=O)COC(=O)CCS(=O)(=O)c2ccccc2Cl)c2ccccc2N1	none (no result: PolyA inhibitor, L major viab, Calb FLC, T cruzi repl, NALP1 inh)
O=C(Oc1nsnc1N1CCCCC1)N1CCOCC1	none
Cn1c(NNC(=O)C2CCCCC2)cc(=O)n(C)c1=O	none
CCCN1C(=O)/C(=C/c2nc3ccccc3c(=O)[nH]2)c2ccccc21	L major viab 99.8, Calb FLC inconclusive
CCC(C)NC(=O)C1CCN(S(=O)(=O)c2cc([N+](=O)[O-])ccc2Cl)CC1 (stereo unspecified)	none (no result: L major viab)
CCCCOC(=O)C1=C(C)Nc2ncnn2C1c1cccc(OC)c1 (stereo unspecified)	L major viab 61.4
C/C(Cn1nnc([N+](=O)[O-])n1)=N\NC(=O)c1ccc(Cl)c(Cl)c1	T cruzi repl 65.8
Cc1ccc(-c2c[n+](Cc3ccc(Cl)cc3)c3n2CCC3)cc1	T cruzi repl 61 (no result: L major viab)
S=c1nc[nH]c2c1cnn2Cc1ccccc1	Calb FLC 94 (no result: L major viab)
CCOc1ccc(C(=O)NC2CCN(S(=O)(=O)c3ccccc3)CC2)cc1	none (no result: L major viab)
CCOc1ccc(N2C(=O)/C(=C/c3ccccn3)SC2=S)cc1	none (no result: L major viab)
Cc1cc(C)c2nc(N(CCCN(C)C)C(=O)c3ccc(S(=O)(=O)N4CCCCCC4)cc3)sc2c1	PolyA inhibitor inconclusive (no result: L major viab, NALP1 inh)
COc1cc(CC(=O)N(C)CC(=O)Nc2cc(C)ccc2C)cc(OC)c1OC	none (no result: L major viab)
COc1ccc(-c2cn3cccnc3n2)cc1NC(=O)c1cccs1	L major viab 97
CCCCOc1ccc(Br)cc1CSC(=N)N	L major viab 99 (no result: NLRP3 yeast inh)
Cc1nc2ccccn2c1C(=O)N=Nc1c(O)n(CCC(C)C)c2ccccc12	L major viab 67
Cc1ccc(-c2nnc(CSc3nnc(COc4ccccc4)n3-c3ccc(C)cc3)o2)cc1	none
Cc1cc(NC(=O)CSc2ccc3c(c2)OCCO3)no1	none
O=C(Nc1nccs1)C1CCN(S(=O)(=O)c2cccs2)CC1	none
Cc1nc(NCCc2cnc[nH]2)c2oc3ccccc3c2n1	T cruzi repl 71
O=C(Nc1nc(-c2ccccc2)c(C(=O)c2ccccc2)s1)c1ccc(S(=O)(=O)N2CCCC2)cc1	none
Cc1ccc(CS(=O)Cc2ccc(C(=O)N3CCN(c4ccccn4)CC3)o2)cc1 (stereo unspecified)	none (no result: L major viab)
CC(NC(=S)Nc1c(Br)cccc1OC(F)F)C(C)(C)C (stereo unspecified)	L major viab 60
CC(=O)c1ccc(N2CCN(C(=O)CCCn3c(=S)[nH]c4cc5c(cc4c3=O)OCO5)CC2)cc1	none (no result: PolyA inhibitor, Calb FLC, T cruzi repl)
O=c1oc(C2(O)CCCCC2)cc2ccc(/C=C/c3ccc(F)cc3)cc12	none (no result: PolyA inhibitor, L major viab, Calb FLC, T cruzi repl, NALP1 inh)
c1ccc(OCCn2cnc3ccccc32)cc1	L major viab 51.6
O=C(C1=C[C@H](c2ccc(Br)cc2)C[C@H](OCCCCO)O1)N1CCN(Cc2ccccc2)CC1	T cruzi repl 55.7
CCc1ccccc1NC(=O)NNC(=O)CCc1ccccc1	none (no result: L major viab)
COc1ccc(/C=N/OCC(=O)Nc2cc(C)on2)cc1OC	none
CCOC(=O)C1(Cc2ccccc2)CCN(CC2CC=CCC2)CC1 (stereo unspecified)	L major viab 80
Cc1cccc(/C=N\NC(=O)c2ccccc2-n2cccc2)c1	none
Cc1cc(Nc2cccc(Cl)c2Cl)n2ncnc2n1	Calb FLC 116 (no result: L major viab)
CC1(c2ccc(Cl)cc2Cl)OCC(Cn2ccnc2)O1 (stereo unspecified)	none
CC1(C)CC(=O)C2=C(C1)C(c1cn(-c3ccccc3)nc1-c1ccccc1)C(C#N)=C(N)O2 (stereo unspecified)	L major viab 79.3, NALP1 inh 43.1
NC(=O)C1CCN(Cc2nc(-c3ccccc3)no2)CC1	none
Cc1nonc1C(=O)N/N=C/c1ccncc1	Calb FLC inconclusive
O=C(O)c1ccccc1C(=O)Nc1ccc(-c2csc(-c3ccccc3)n2)cc1	none (no result: NLRP3 yeast inh)
COc1ccc(C2SCC(=O)N2c2c(C)n(C)n(-c3ccccc3)c2=O)cc1OC (stereo unspecified)	PolyA inhibitor 67, Calb FLC inconclusive
Cc1ccc2c(c1)c1c3n2CCN(C=O)C3CCC1 (stereo unspecified)	none (no result: L major viab)
CN(CC1CCCN(CCc2cccc(C(F)(F)F)c2)C1)C(=O)c1cc2ccccc2o1 (stereo unspecified)	T cruzi repl 65 (no result: L major viab)
O=C(CCl)Nc1ccc(Oc2cnc3ccccc3n2)cc1	L major viab 66
CSc1nc2ccc(NS(=O)(=O)c3c(Cl)cccc3Cl)cc2s1	none
Brc1ccc(C2C3=C(Nc4ncnn42)c2ccccc2OC3c2ccncc2)cc1 (stereo unspecified)	L major viab 75, T cruzi repl 60
COc1cc(OC)cc(C(=O)Nc2cccc(N3CCCC3)c2)c1	L major viab 72, T cruzi repl 68
COC(=O)c1ccc(NC(=O)CSC2=Nc3ccccc3C3CC=NN23)cc1 (stereo unspecified)	L major viab 55
O=C(NCCCO)C(=O)NCCc1ccc(Cl)cc1	none
COCCN(C(=O)COC(=O)c1sccc1C)c1c(N)n(Cc2ccccc2)c(=O)[nH]c1=O	none (no result: L major viab)
COc1ccc(Nc2ncnc3ccccc23)c(OC)c1	none
Cc1ccc(S(=O)(=O)NCCC(=O)NCCc2ccc(S(N)(=O)=O)cc2)cc1C	none (no result: PolyA inhibitor, L major viab, Calb FLC, T cruzi repl, NALP1 inh)
COc1ccc(S(=O)(=O)NCCOc2cccc3cccnc23)cc1OC	none
CCO[C@H]1OC(C(=O)NCc2ccccc2)=C[C@@H](c2ccc(C(F)(F)F)cc2)[C@@H]1CCCO	L major viab 53.2
